# Reference: PMC3080100 (Chemical biology & drug design, 2011)
# * marks the point of attachment. FITC = O=C1OC2(c3ccc(O)cc3Oc3cc(O)ccc32)c2ccc(NC(=S)*)cc21
# Columns and labels:
# Format in all cases: cell-based, mouse
# [1] = test system: EpH4 cells; experiment: Apoptosis scored as caspase-3 positive cells; conditions: mean ± SEM; for percent apoptosis (caspase-3 positive cells): 200 μM peptide, 16 hours at 37°C; for percentage of cells containing caspase-3 (apoptosis): 2 mM peptide
# Summary of the method: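 EpH4 monolayers were exposed for 16 h to test compound over a dose range and fixed in 2% PFA (15 min RT). Then 0.5% Triton X-100 for 5 min and 2% BSA for 1 h. Primary: rabbit anti-cleaved caspase-3 (1:100), ± rat anti-ZO-1 (1:50), 1 h. Secondary: Cy3/FITC (1:150), 45 min. Percent positive cells scored; mean ± SEM, n=3-6 wells; unpaired t-test versus untreated.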
# [2] = test system: claudin-4; experiment: Claudin-4 localization by immunofluorescence; conditions: EpH4 cells; for claudin-4 localization: 16 hours; for claudin-4 localization, time course: 400 μM, 16 hours at 4°C
# [3] = test system: claudin-3; experiment: Claudin-3 localization by immunofluorescence; conditions: EpH4 cells, 16 hours, co-stained with ZO-1
# Summary of the method: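 EpH4 monolayers were exposed to peptide for 16 h, then fixed in 2% paraformaldehyde for 15 min at room temperature. Permeabilised with 0.5% Triton X-100 and blocked 1 h in 2% BSA. Stained 1 h with rabbit anti-claudin-3 (1:200) and rat anti-ZO-1 (1:50), then 45 min with fluorophore-conjugated donkey secondaries (1:150). Nuclei counterstained with DAPI; confocal z-stacks imaged.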
# [4] = test system: EpH4 cells; experiment: Live-cell binding/localization of FITC-labeled peptide at 4°C, EpH4; conditions: 400 μM, 1 hour at 4°C; for localization/binding of FITC-peptide at the plasma membrane: live imaging; for fluorescence intensity of FITC: washed in ice cold PBS, background subtracted, mean ± SEM, n=3 separate cultures, p=0.007
# Summary of the method: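 EpH4 cells were incubated 1 h at 4°C with 400 μM FITC-labelled test compound. Washed in ice-cold PBS and imaged live, without fixation. FITC intensity was measured after background subtraction. Mean ± SEM, n=3 separate cultures.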
# [5] = test system: caspase-3; experiment: Active caspase-3; conditions: EpH4 cells
# Summary of the method: (§1)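 EpH4 cells were grown 4-5 days on 8-well chamber slides to form tight junctions, then exposed to test compound or control peptide for 8, 16 or 24 h (DMSO <0.5% final). For the last 1 h, growth medium held 1X FLICA probe (sulforhodamine-DEVD-fmk for caspase-3/7; carboxyfluorescein-LETD-fmk for caspase-8). Optional 1 μM Hoechst 33342, 5 min 37°C; HBSS wash; 2% PFA, 15 min RT. Mean ± SEM, n=3-6.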
# [6] = test system: 3T3L1 cells; experiment: Active caspase-3 and -7, live-cell fluorescent indicator, 3T3L1 fibroblasts; conditions: 3T3L1 fibroblast cells, 400 μM, 1 hour at 4°C then up to 4 hours at 37°C
# Summary of the method: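 Live imaging of EpH4 or 3T3L1 cells (3T3L1 in DMEM/F12 with 10% bovine calf serum, split 1:8 every 2-3 days). Cells received 400 μM FITC-labelled test compound for 1 h at 4°C. Active caspase-3/7 indicator was then applied for 1 h at 4°C (time 0), or after 30 min, 2 h or 4 h at 37°C. PBS wash, then fluorescence imaging.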
# [7] = test system: caspase-8; experiment: Active caspase-8 by antibody, time course after warming from 4°C to 37°C; conditions: EpH4 cells, 400 μM, 16 hours at 4°C, then 4 hr at 37°C
# Summary of the method: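 EpH4 cells grown 4–5 days on glass chamber slides to form tight junctions, in DMEM with 5% FBS and 10 mM Hepes. Exposed to 400 μM FITC-labelled D-form test peptide for 16 h at 4°C (final DMSO <0.5%). Then fixed (time 0) or moved to 37°C for 30 min, 2 h or 4 h. Fixed in 2% paraformaldehyde, permeabilised, BSA-blocked, immunostained for claudin-4 and active caspase-8, then imaged.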
# [8] = test system: 3T3L1 cells; experiment: Live-cell binding/localization of FITC-labeled peptide at 4°C, 3T3L1; conditions: 3T3L1 fibroblast cells, 400 μM, 1 hour at 4°C, live imaging
# Summary of the method: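 3T3L1 fibroblasts grown in DMEM/F12 with 10% bovine calf serum and plated on glass chamber slides. Given 400 μM FITC-linked D-form test peptide for 1 h at 4°C. Then either 1 h with live caspase-3/7 FLICA indicator at 4°C (time 0), or 30 min, 2 h or 4 h at 37°C before 1 h with indicator. Washed in cold PBS and imaged live without fixation.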
# [9] = test system: EpH4 cells; experiment: TUNEL staining
# Summary of the method: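 EpH4 cells on chamber slides were exposed to 350 μM test compound or control peptide for 8, 16 or 24 h. Fixed in 2% PFA and permeabilised in 1% sodium citrate with 0.1% Triton X-100. TUNEL staining used a TMR-red in situ cell death kit per manufacturer. Mean ± SEM, n=3-6.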
# [10] = test system: caspase-8; experiment: Active caspase-8, live-cell fluorescent indicator; conditions: EpH4 cells, 16 hours of peptide, indicator added during the last hour
# Summary of the method: as §1
substance,measurement,setting,value
Ac-DFYNP-amide [linear D-peptide],percent apoptosis (caspase-3 positive cells),[1]; n=3-6,12.27±0.72%
same,claudin-4 localization,"[2]; linear D-peptide, co-stained with ZO-1",mis-localized
same,claudin-3 localization,[3]; linear D-peptide,mis-localization away from tight junctions
{FITC}-DGYNP-NH2 [FITC-D(G)YNP],localization/binding of FITC-peptide at the plasma membrane,[4],binds poorly
same,fluorescence intensity of FITC,[4],18.38±9.26
{FITC}-DFYNP-NH2,"caspase-3 and/or -7 activation, live cells","[5]; 400 μM, 1 hour at 4°C then 4 hours at 37°C",significantly increased
same,percent apoptosis (caspase-3 activation),"[1]; 800 μM peptide, 16 hours, n=3-6",10.58±0.83%
same,"caspase-3 and/or -7 activation, live cells",[6],no caspase activation
same,"claudin-4 localization, time course",[2]; then 30 min at 37°C,significant amount of claudin-4 mis-localization
same,"claudin-4 localization, time course",[2]; then 4 hr at 37°C,significant claudin-4 mis-localization
same,claudin-4 localization,[2]; 800 μM peptide,mis-localization of claudin-4 away from tight junctions
same,"caspase-8 activation, time course",[7],significant caspase-8 activation
same,localization/binding of FITC-peptide at the plasma membrane,[8],"does not, however, appear to bind to the plasma membranes"
same,localization/binding of FITC-peptide at the plasma membrane,[4],localizes to the plasma membrane at the sites of cell junctions
same,fluorescence intensity of FITC,[4],82.71±5.80
Ac-C-DFYNP-C-amide (disulfide) [peptide 3],percentage of cells containing caspase-3 (apoptosis),"[1]; 16 hours, n=3-6",7.96 ± 0.75%
same,percentage of cells containing caspase-3 (apoptosis),"[1]; 16 hours, n=3-6, listed as L-peptide",about 7%
NH2-C-DFYNP-C-OH (disulfide) [peptide 1],cells with activated caspase-3 compared to control,"[5]; 16 hours of peptide, indicator added during the last hour",significant number of cells
same,percentage of cells containing caspase-3 (apoptosis),"[1]; 16 hours, n=3-6",7.17 ± 1.24%
same,TUNEL staining compared to control peptide treated cells,"[9]; 350 μM, 8, 16 or 24 hours",significantly increased
same,time of peak TUNEL staining,"[9]; 350 μM, tested at 8, 16 or 24 hours",~16 h
same,cells with activated caspase-8 compared to control,[10],significant number of cells
same,claudin-4 localization,"[2]; 400 μM peptide, anti-claudin-4",mis-localization
Ac-C-DFYNP-C-OH (disulfide) [peptide 2],percentage of cells containing caspase-3 (apoptosis),"[1]; 16 hours, n=3-6",9.22 ± 0.65%
Ac-C-DFYNP-C-amide (disulfide) [disulfide-bridged D-peptide],percent apoptosis (caspase-3 positive cells),[1]; n=3-6,16.46 ± 0.51%
same,percentage of cells containing caspase-3 (apoptosis),"[1]; 16 hours, n=3-6, listed as D-peptide",100%
Ac-DGYNP-amide [D(G)YNP],percent apoptosis (caspase-3 positive cells),[1]; n=3-6,1.46±0.53%
same,percentage of cells containing caspase-3 (apoptosis),"[1]; 16 hours, n=3-6",1.34±0.21%
same,claudin-4 localization,"[2]; 400 μM peptide, anti-claudin-4",not affected
same,claudin-3 localization,[3]; 400 μM peptide,remained restricted to the tight junctions
LYQY [reference compound],claudin-4 localization,"[2]; 350 μM peptide, anti-claudin-4",no effect
